FGF22 binding: binders of recombinant human FGF22 by thermal shift. Q9HCT0. SYPRO orange fluorescence; percent of sucrose octasulfate shift, DMSO zero. activity (Tm shift, normalised), % at 9.99 µM. 340,000 compounds, 1.5% hits. AID 651658;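 active means mean Tm shift, scaled 0 neutral to 100 positive control, at about 1.3% or above, every replicate too, limit read from the data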
Target sequence (Q9HCT0 whole entry, looked up): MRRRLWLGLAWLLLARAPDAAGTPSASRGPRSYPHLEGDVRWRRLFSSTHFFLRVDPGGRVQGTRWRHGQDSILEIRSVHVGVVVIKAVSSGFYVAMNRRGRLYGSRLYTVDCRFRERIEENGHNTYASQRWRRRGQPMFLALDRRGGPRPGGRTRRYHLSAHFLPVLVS
rRNA inh HTS: inhibitors of bacterial rRNA selective over humanized ribosomes | AID 720706 | E. coli WT GFP vs humanized-ribosome RFP mutants, fluorescence, 24 h; stronger effect = lower value; DMSO median 0, no signal -100 | GFP signal change (wild-type ribosome), % (no concentration beside the values) | 350,000 compounds, 1.6% hits;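 active means significant combined selectivity score with lowered wild-type GFP, culture density cut under 30%, mutant RFP and density less affected; inactive means any of these conditions unmet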
Cneo AK release: Cryptococcus neoformans lysis via adenylate kinase release | C. neoformans lysis, adenylate kinase release luminescence, 4 h; normalised: neutral wells 0, clomiphene wells 100 | lysis activity, % at 15 µM | 360,000 compounds, 0.2% hits;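 active means mean lysis activity across replicates of at least 80%, whatever share of replicates individually reach that level; inactive means mean lysis activity below 80%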
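Signal: Adenylate kinase release luminescence | Assay system: Log-phase Cryptococcus neoformans yeast cells | Input: Cells at 5 × 10^6 per mL | Buffer or medium: Fresh YPD growth medium | Compound: Single dose | Schedule: Static 4 h at 37 °C with compound, 1 h detection | Controls: Clomiphene | Read-out: Luminescence rise reflecting yeast cell lysis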
Env fusion inh: inhibitors of HIV Env-mediated cell fusion; 360,000 compounds, 1.1% hits; HeLa-JRFL Env/CEM21 cell fusion, luciferase; AID 651610; inhibition, % at 12.3 µM;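 active means mean replicate inhibition score of at least 50 and every replicate individually at or above 50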;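 further: 0% = plate neutral controls and 100% = maraviroc near 300 nM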
PGC1a acetyl inh: modulators of PGC1a acetylation | U2OS PGC1a acetylation, AlphaScreen anti-acetyl-lysine; with virally co-expressed GCN5 acetyltransferase | inhibition, % at 15.6 µM | 350,000 compounds, 0.17% hits;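 active means every replicate shows inhibition of at least 40%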;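 further: 0% = neutral control wells and 100% = positive control wells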
ERAP1 HTS inh: ERAP1 (human) enzyme inhibition; 340,000 compounds, 0.15% hits; recombinant ERAP1, Leu-AMC fluorescence, 60 min; inhibition, % at 10.7 µM;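 active means mean replicate inhibition of at least 30%, or all replicates individually reaching that 30% level; inactive means mean below 30% and not every replicate reaching it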;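 further: 0% = neutral control wells and 100% = L-leucinethiol positive control wells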
Active calls of the source: *; i = inactive; · = no result shown; [ ] = another dose, or the depositor's remark. An excerpt weighted towards active compounds, which were near 3.5% of everything screened.

SMILES | FGF22 binding | rRNA inh HTS | Cneo AK release | Env fusion inh | PGC1a acetyl inh | ERAP1 HTS inh
O=C(O)c1cc2n(n1)C(C(F)(F)F)CC(C1CC1)N2 (stereo unspecified) | 43.2* | 7.5 | -1.1 | -5.3 | 3.4 | 3.2
COc1cc(N=Nc2ccc(Br)cc2)cc(C=O)c1O | 0.0 | 28.9 | -0.6 | -26.8 | · | 1.6
N#Cc1cccc(C#N)c1Oc1ccc(S(=O)(=O)Nc2ccc(Cl)cc2)cc1 | -0.2 | -38.2* | · | 8.1 | · | 1.6
C[C@@H]1CN([C@@H](C)CO)C(=O)c2cc(NC(=O)c3ccccc3)ccc2O[C@@H](C)CCCCO[C@H]1CN(C)C(=O)CCC(F)(F)F | -0.3 | -0.8 | -4.1 | -19.8[16.7 µM] | -13.8 | -12.3
CC[C@H](C)[C@@H]1NC(=O)[C@@H](CC(C)C)NC(=O)[C@H](C(C)C)NC(=O)[C@H]2CSSC[C@H](NC1=O)C(=O)N2 | -0.2 | -8.8 | 0.3 | 69.3* | 72.2* | 2.8
COc1ccc(S(=O)(=O)Nc2ccc3c(c2)C(=O)N([C@@H](C)CO)C[C@H](C)[C@H](CN(C)C(=O)NC(C)C)OCCCC[C@@H](C)O3)cc1 | 0.0 | 3.5 | 0.4 | 67.5*[16.7 µM] | -2.2 | -1.6
CN(C)CC(C)(C)CNC(=O)CC1C(=O)NCCN1Cc1ccc(-c2ccccc2)cc1 (stereo unspecified) | 0.2 | 12.6 | · | 3.5 | -13.6 | 1.9
CN1CCN(c2nc(-c3ccccc3O)nc3ccccc23)CC1 | -0.1 | -8.4 | · | -6.6 | · | 2.6
Cc1ccc(CSc2[nH]c(=O)ncc2C)cc1 | 0.2 | -18.7* | 0.8 | 2.4 | -0.8 | 0.7
COc1ccccc1NC(=O)Nc1nn(C)c2cccc(N(C)C)c12 | 0.0 | -30.3* | · | 11.8 | · | -1.7
CC(=O)NC(c1cccs1)c1cc(F)c2cccnc2c1O (stereo unspecified) | 43.4* | 11.7 | 2.0 | · | · | 3.2
O=C(c1cn(-c2ccccc2)nc1-c1cccs1)N1CCOCC1 | · | · | -1.3 | · | 8.4 | ·
CN(c1cccc(NC(=O)CCSc2ccccc2)c1)S(C)(=O)=O | 0.0 | 0.8 | -0.4 | · | -14.1 | 1.6
C[C@@H]1CCCCO[C@H](CN(C)C(=O)Nc2ccc(C(F)(F)F)cc2)[C@@H](C)CN([C@H](C)CO)C(=O)c2cc(NC(=O)Nc3ccc(C(F)(F)F)cc3)ccc2O1 | 1.4* | 3.3 | 3.2 | 16.5[16.7 µM] | 1.9 | -7.2
Cc1ccc2c(c1)c1c3n2CCN(CCC#N)C3CCC1 (stereo unspecified) | -0.2 | -9.2 | -5.9 | 71.7* | 1.4 | -0.6
C=CCn1c(=O)c(C(C)=O)cn(N(C)c2ncc(C(F)(F)F)cc2Cl)c1=O | 43.1* | 10.5 | · | 12.6 | -0.9 | -3.7
CC(=O)NS(=O)(=O)c1ccc(NC(=O)c2ccc(Cl)cc2[N+](=O)[O-])cc1 | 42.8 | 18.5 | 0.0 | -3.4 | 0.7 | 11.0
Cc1cccc(NC(=O)CNC(=O)COc2cc(F)ccc2[N+](=O)[O-])c1C | 43.1* | 10.3 | · | -3.0 | -2.3 | 9.6
CCOC(=O)c1c(NC(=O)CSc2nnc(-c3ccccc3)n2CC)sc(C(C)=O)c1C | · | -37.0* | 3.2 | · | 35.3 | -0.4
CNC[C@H]1Oc2ccc(NS(=O)(=O)c3ccc(Cl)cc3)cc2C(=O)N([C@H](C)CO)C[C@@H]1C | -0.2 | 7.6 | -41.1 | · | 2.7 | 3.3
CC(C)OC(=O)NCCOC(=O)Nc1ccc(Cl)cc1 | 0.2 | -21.2* | · | 11.8 | · | -0.7
CC(=O)c1ccc(NC(=O)CC23CC4CC(C2)CC(n2nnc(C)n2)(C4)C3)cc1 | 0.1 | -17.6 | · | -20.2 | 15.3 | 4.7
COCC(=O)N(C)C[C@H]1Oc2cc(-c3ccccc3)ccc2S(=O)(=O)N([C@@H](C)CO)C[C@@H]1C | 0.1 | -3.0 | -0.6 | -3.7[16.7 µM] | 9.5 | -1.8
Cc1ccc(/C=C(\CCC(=O)O)c2nc3ccccc3s2)cc1[N+](=O)[O-] | -0.2 | -28.5* | -1.2 | · | 0.2 | -2.1
CN(C)CCNc1nc2sc3c(c2c(=O)n1-c1ccc(F)cc1)CCCCC3 | -0.1 | -6.1 | · | 15.2 | · | 14.6
SMILES | FGF22 binding | rRNA inh HTS | Cneo AK release | Env fusion inh | PGC1a acetyl inh | ERAP1 HTS inh
Cc1c2cnn(CC(=O)NCCCN3CC(C)CC(C)C3)c(=O)c2c(C)n1Cc1ccccc1Cl (stereo unspecified) | 0.0 | 3.2 | -12.3 | 15.5 | 3.4 | -5.4
CCCN1C[C@H](C)[C@@H](OC)CN(C)C(=O)c2cc(NC(=O)c3cccc(F)c3)ccc2OC[C@@H]1C | -0.6 | 0.6 | 116.6* | · | 5.0 | -2.2
Cc1cccc(S(=O)(=O)N2C[C@H]3[C@@H](c4ccccc42)[C@H](CO)N3CC2CCOCC2)c1 | -0.6 | -3.3 | 5.7 | · | -16.3 | 4.3
CC(OC(=O)/C=C/c1ccc(Br)cc1)C(=O)N1CCOCC1 (stereo unspecified) | · | 6.1 | 0.2 | · | -9.1 | -2.7
CCN1C(=O)[C@H]2[C@@H](c3ccc(C)cc3)N3C(=O)N(c4cccc(Cl)c4)C(=O)[C@@]3(C)[C@H]2C1=O | 0.1 | -1.0 | 0.4 | 37.1 | · | ·
CC(C)C(NC(=O)OCc1ccccc1)C(=O)NC(Cc1ccc(O)cc1)C(=O)O (stereo unspecified) | -0.1 | 18.8 | 5.2 | -10.5 | -3.2 | 0.3
O=C(COC(=O)C1CCC(=O)N1)Nc1ccccc1Br (stereo unspecified) | 43.1* | -0.3 | 1.9 | 7.3 | -3.2 | -4.9
Cc1ccc(C(=O)c2ccccc2C(=O)OCC(=O)N2CCCC2)cc1 | 0.1 | 4.3 | -7.4 | -7.7 | 3.8 | -3.1
CCOC(=O)C1(Cc2ccccc2C)CCCN(C(=O)c2cc(CC)nn2C)C1 (stereo unspecified) | 43.2* | -15.1 | · | 14.3 | -4.8 | 0.2
O=C(CN1CCN(C(c2ccccc2)c2ccccc2)CC1)N1CCN(c2ccccc2)CC1 | 0.2 | -38.3* | -0.8 | 5.7 | 9.3 | -3.9
C/C(=C\c1ccco1)C1C(C#N)=C(N)Oc2n[nH]c(-c3ccccc3)c21 (stereo unspecified) | · | · | -2.1 | -97.9 | 0.5 | ·
CCc1ccc(CCC(=O)N2CCN(S(=O)(=O)c3sc(C(=O)O)c(C)c3C(=O)O)CC2)cc1 | 0.3 | 4.4 | 0.1 | · | 11.6 | -3.5
CN(CC(=O)Nc1cccc(F)c1)C(=O)CCCc1c[nH]c2ccccc12 | 0.7 | -26.4* | 0.1 | 6.0 | 3.4 | 1.3
O=[N+]([O-])c1cccc(N=Nc2ccc(O)cc2O)c1 | 0.0 | -21.0* | -1.2 | -6.1 | -17.8 | -2.1
CCOCCCNC(=O)/C=C1\Sc2ccccc2N(Cc2ccccc2F)C1=O | 0.1 | -17.4* | -5.1 | 7.5 | -13.0 | 2.9
CCn1c2ccccc2c2cc(NC(=O)CSc3nnc(-c4ccccc4OC)n3N)ccc21 | · | · | · | 133.4* | · | ·
COCC#Cc1cnc2c(c1)C(=O)N([C@@H](C)CO)C[C@@H](C)[C@H](CN(C)S(=O)(=O)c1cn(C)cn1)O2 | 0.8 | 2.4 | -2.2 | -8.7[16.7 µM] | -8.6 | 1.1
Cc1nnc(SCc2cn3ccsc3n2)n(N)c1=O | · | · | 1.1 | · | -8.1 | ·
O=C(C[C@H]1C[C@H]2c3cc(NC(=O)C4CCC4)ccc3O[C@H]2[C@H](CO)O1)NCc1ccc(-c2ccccc2)cc1 | 0.0 | -5.1 | 0.1 | 37.6[16.7 µM] | 63.6* | -1.5
CC(C)C(NS(=O)(=O)c1cccc(C(F)(F)F)c1)C(=O)O (stereo unspecified) | 0.5 | 3.1 | -0.6 | 0.4 | 6.1 | 4.2
COCCNC(=O)CN1CCC(n2c(C)nc3cc(C(F)(F)F)ccc32)CC1 | · | · | -1.7 | -20.3 | -32.1 | ·
